Results published in ChEMBL document CHEMBL1137875, “The identification and optimization of 2,4-diketobutyric acids as flap endonuclease 1 inhibitors” (Bioorg Med Chem Lett, 2004).

Tests used:
Flap endonuclease 1 = Flap endonuclease 1 (Homo sapiens, UniProt P39748); test: Concentration required for 50% inhibition of Flap endonuclease-1
Procedure, shortened: (§1)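 Fluorescence nuclease assay with 5 pmol BVT substrate in buffer at pH 8.0 containing 10 mM MgCl₂, 0.5 mM 2-mercaptoethanol, BSA and circular plasmid. Enzyme was 180 U FEN1 or 50 ng XPG. Reactions ran 90 min at room temperature and were stopped with 0.025% SDS/12.5 mM EDTA. Fluorescence was read at 485 nm excitation/538 nm emission.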

[1] = biological target: T1, DNA excision repair protein ERCC-5 (Homo sapiens, UniProt P28715); test: Concentration required for 50% inhibition of Xeroderma pigmentosum G; procedure, shortened: as §1
T1 sequence (P28715 whole entry): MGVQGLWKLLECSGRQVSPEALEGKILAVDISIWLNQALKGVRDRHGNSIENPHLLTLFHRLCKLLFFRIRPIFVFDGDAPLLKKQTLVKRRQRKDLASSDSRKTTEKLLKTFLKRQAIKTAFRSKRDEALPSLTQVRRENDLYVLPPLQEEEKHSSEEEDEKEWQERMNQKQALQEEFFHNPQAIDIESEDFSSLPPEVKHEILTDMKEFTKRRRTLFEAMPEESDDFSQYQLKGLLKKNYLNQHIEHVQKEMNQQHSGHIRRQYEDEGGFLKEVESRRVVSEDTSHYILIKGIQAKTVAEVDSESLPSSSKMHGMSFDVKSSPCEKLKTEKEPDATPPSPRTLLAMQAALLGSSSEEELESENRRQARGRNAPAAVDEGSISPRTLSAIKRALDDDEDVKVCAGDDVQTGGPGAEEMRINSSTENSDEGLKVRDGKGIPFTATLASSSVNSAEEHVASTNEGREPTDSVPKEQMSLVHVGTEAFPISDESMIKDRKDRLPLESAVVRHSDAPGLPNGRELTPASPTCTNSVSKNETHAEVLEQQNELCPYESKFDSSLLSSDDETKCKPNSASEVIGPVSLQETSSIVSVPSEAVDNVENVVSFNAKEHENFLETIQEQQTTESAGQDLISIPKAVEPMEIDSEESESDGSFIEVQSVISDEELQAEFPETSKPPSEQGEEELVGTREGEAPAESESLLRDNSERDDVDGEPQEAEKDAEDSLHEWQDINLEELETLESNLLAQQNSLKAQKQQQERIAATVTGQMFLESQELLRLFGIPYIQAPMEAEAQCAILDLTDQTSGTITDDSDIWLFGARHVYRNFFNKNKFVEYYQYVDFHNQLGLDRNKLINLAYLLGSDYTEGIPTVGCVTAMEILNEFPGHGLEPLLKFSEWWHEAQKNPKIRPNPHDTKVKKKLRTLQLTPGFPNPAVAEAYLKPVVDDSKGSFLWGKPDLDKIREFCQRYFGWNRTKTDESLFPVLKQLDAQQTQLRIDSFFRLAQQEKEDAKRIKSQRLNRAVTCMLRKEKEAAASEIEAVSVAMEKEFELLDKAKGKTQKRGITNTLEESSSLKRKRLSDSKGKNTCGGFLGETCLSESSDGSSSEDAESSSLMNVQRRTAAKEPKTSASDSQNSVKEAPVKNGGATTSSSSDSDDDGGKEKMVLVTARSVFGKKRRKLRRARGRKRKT

Sequence of Flap endonuclease 1 (P39748 whole entry): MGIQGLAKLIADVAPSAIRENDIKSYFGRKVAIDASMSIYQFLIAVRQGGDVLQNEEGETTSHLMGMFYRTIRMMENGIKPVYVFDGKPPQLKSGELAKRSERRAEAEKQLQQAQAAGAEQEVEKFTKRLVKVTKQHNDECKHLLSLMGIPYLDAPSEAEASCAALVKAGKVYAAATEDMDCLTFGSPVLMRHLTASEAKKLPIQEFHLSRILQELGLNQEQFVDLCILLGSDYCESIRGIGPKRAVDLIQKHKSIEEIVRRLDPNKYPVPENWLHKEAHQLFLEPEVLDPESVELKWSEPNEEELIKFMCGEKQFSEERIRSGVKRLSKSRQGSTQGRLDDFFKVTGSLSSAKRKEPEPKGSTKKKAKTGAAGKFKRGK

SMILES	IC50 (Flap endonuclease 1) [µM]	IC50 [1] [µM]
O=C(O)C(=O)CC(=O)c1ccco1	64.2	41
O=C(CC(=O)c1nnn[nH]1)c1ccc(Oc2ccccc2)cc1	63.2	97
C=C(CC(=O)c1ccc(Oc2ccccc2)cc1)C(=O)O	> 100	> 100
O=C(O)C(=O)Cc1ncc(-c2ccccc2)s1	46.4	31.7
O=C(CC(=O)c1cc(=O)[nH]o1)c1ccc(Oc2ccccc2)cc1	> 100	> 100
O=C(O)C(=O)CC(=O)c1ccc(-c2ccccc2)s1	7.65	1.85
COc1ccc(-c2ccc(Cl)c(C(=O)CC(=O)C(=O)O)c2)cc1	0.19	0.57
O=C(O)C(=O)CC(=O)c1ccc(-c2ccc(OC(F)(F)F)cc2)s1	0.44	0.31
O=C(O)C(=O)CC(=O)c1ccc(-c2ccc(Cl)cc2)o1	10.8	0.98
O=C(O)C(=O)CC(=O)c1ccc(-c2ccc(Cl)cc2)cc1Cl	0.41	1.77
O=C(O)C(=O)CC(=O)c1cccs1	10.1	38.7
O=C(O)C(=O)CC(=O)c1cccc(Cl)c1	6.96	13.1
O=C(O)C(=O)CC(=O)c1c(Cl)cccc1Cl	37.9	> 100
O=C(O)C(=O)CC(=O)c1ccc(-c2ccccc2Cl)o1	12.2	1.85
CC(C)(C)c1ccc(-c2ccc(C(=O)CC(=O)C(=O)O)o2)cc1	13.5	3.13
COc1ccc(-c2cccc(C(=O)CC(=O)C(=O)O)c2)cc1	1.36	1.59
O=C(O)C(=O)CC(=O)c1ccc(Oc2ccccc2)cc1	1.75	1.87
O=C(O)C(=O)CC(=O)c1cccc(-c2ccccc2)c1	3.62	3.24

SMILES	IC50 (Flap endonuclease 1) [µM]	IC50 [1] [µM]
O=C(O)C(=O)CC(=O)c1cccc(Cl)c1Cl	17.7	22.1
Cc1ccccc1C(=O)CC(=O)C(=O)O	12.9	54.5
O=C(O)C(=O)CC(=O)c1cccc(Oc2ccccc2)c1	7.31	5.44
O=C(O)C(=O)CC(=O)c1ccc(Cl)cc1Cl	5.53	9.85
O=C(O)C(=O)CC(=O)c1cc(Cl)ccc1Cl	1.82	7
O=C(O)C(=O)CC(=O)c1cc(-c2ccccc2)ccc1Cl	0.33	1.13
O=C(O)C(=O)CC(=O)c1ccccc1	24.9	75.4
O=C(O)C(=O)CC(=O)c1ccc(-c2ccccc2)cc1	3.5	1.6
O=C(CC(=O)c1nnn[nH]1)c1ccc(-c2ccccc2)cc1	> 100	> 100
CCOc1ccc(-c2ccc(C(=O)CC(=O)C(=O)O)o2)cc1	11.3	1.4
COc1ccc(Cn2nnnc2C(=O)CC(=O)c2ccc(-c3ccccc3)cc2)cc1	34.3	52.4
O=C(O)C(=O)CC(=O)c1ccc(-c2ccc(Cl)c(F)c2)s1	0.57	0.9
O=C(O)C(=O)CC(=O)c1ccccc1Cl	3.51	38.1
O=C(O)C(=O)CC(=O)c1ccccc1F	14.5	78.5
O=C(c1ccc(Oc2ccccc2)cc1)c1ncc2cccnc2c1O	29	> 100
O=C(O)C(=O)CC(=O)c1ccc(Cl)cc1	19.3	12.7
O=C(O)C(=O)CC(=O)c1ccc(-c2ccccc2)o1	1.66	1.81
